From ChEMBL document CHEMBL1250501, “Anti-tubercular agents. Part 5: synthesis and biological evaluation of benzothiadiazine 1,1-dioxide based congeners” (Eur J Med Chem, 2010)
≈ marks a conversion by molar mass, not a printed value. Calls of active or inactive are those of the source. No cut-off for these calls is given here.

What was measured:
[1] = tested on: Candida albicans; experiment: Antifungal activity against Candida albicans MTCC 227 at 20 ug/ml after 48 hrs by cup plate method; type: functional, organism-based
Outline: (§1)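 Agar well (cup plate) diffusion on potato dextrose agar 39 g/L. Compounds dissolved in DMSO and loaded into 6 mm wells. Incubated at 28 ± 2 °C for 48 h. Inhibition zone diameter measured to the nearest millimetre, three replicates per treatment. DMSO solvent as negative control, amphotericin B as positive control.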

[2] = tested on: Aspergillus niger; experiment: Antifungal activity against Aspergillus niger at 20 ug/ml after 48 hrs by cup plate method; type: functional, organism-based
Outline: (§2)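 Agar well (cup plate) diffusion on potato dextrose agar 39 g/L, with compounds dissolved in DMSO. Plates were incubated at 28 ± 2 °C for 48 h and inhibition zones measured to the nearest mm. Three replicates per treatment. Amphotericin B positive control; solvent control included.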

[3] = tested on: Aspergillus sp.; experiment: Antifungal activity against Aspergillus sp. at 20 ug/ml after 48 hrs by cup plate method; type: functional, organism-based; outline: as §2
[4] = tested on: Mycobacterium tuberculosis; experiment: Antimycobacterial activity against Mycobacterium tuberculosis H37Rv after 3 to 4 weeks by broth microdilution assay; type: functional
Outline: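 MIC by broth microdilution on compounds active in a single-concentration primary screen. Plates incubated 3–4 weeks at 37 °C in a CO₂ incubator. Wells read visually for absence of growth turbidity.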

[5] = tested on: Mycobacterium tuberculosis; experiment: Antimycobacterial activity against Mycobacterium tuberculosis H37Rv infected in BALB/c mouse lung assessed as reduction of bacterial load at 10 mg/kg, po administered 1 week after infection measured after 4 weeks; type: functional
Outline: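 Female BALB/c mice, 6 weeks old, 20–22 g, acclimatised one week. Infected intranasally with about 1.5 × 10⁶ CFU of H37Rv grown 10 days in 7H9/ADC. Treatment began 1 week post-infection, given orally in 50% PEG in water, for 4 weeks. Lungs and spleens homogenised in saline with 0.05% Tween 80. Duplicate 10-fold dilutions plated on 7H10/OADC, 37 °C, 5% CO₂, 4–6 weeks. Result expressed as log₁₀ CFU per organ versus untreated controls.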

[6] = tested on: Staphylococcus aureus; experiment: Antibacterial activity against Staphylococcus aureus at 100 ug/ml after 18 hrs by cup plate method; type: functional; conditions: read-out: DIZ
Outline: (§3)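 Agar well diffusion on Mueller-Hinton agar. Inoculum was adjusted to a 0.5 McFarland standard (about […] × 10⁸ CFU/mL) and swabbed over the plate three times, rotating about 60° each time, then the rim was swabbed. Compounds in DMSO went into duplicate 6 mm wells. Plates were incubated at 37 °C for 18 h and inhibition zone diameter read to the nearest mm. DMSO negative control; streptomycin and ciprofloxacin positive controls.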

[7] = tested on: Staphylococcus aureus; experiment: Antibacterial activity against Staphylococcus aureus at 50 ug/ml after 18 hrs by cup plate method; type: functional; conditions: read-out: DIZ; outline: as §3
[8] = tested on: Staphylococcus epidermidis; experiment: Antibacterial activity against Staphylococcus epidermidis at 100 ug/ml after 18 hrs by cup plate method; type: functional; conditions: read-out: DIZ; outline: as §3
[9] = tested on: Staphylococcus epidermidis; experiment: Antibacterial activity against Staphylococcus epidermidis at 50 ug/ml after 18 hrs by cup plate method; type: functional; conditions: read-out: DIZ; outline: as §3
[10] = tested on: Bacillus subtilis; experiment: Antibacterial activity against Bacillus subtilis at 100 ug/ml after 18 hrs by cup plate method; type: functional; conditions: read-out: DIZ; outline: as §3
[11] = tested on: Bacillus subtilis; experiment: Antibacterial activity against Bacillus subtilis at 50 ug/ml after 18 hrs by cup plate method; type: functional; outline: as §3
[12] = tested on: Escherichia coli; experiment: Antibacterial activity against Escherichia coli at 100 ug/ml after 18 hrs by cup plate method; type: functional; conditions: read-out: DIZ; outline: as §3
[13] = tested on: Escherichia coli; experiment: Antibacterial activity against Escherichia coli at 50 ug/ml after 18 hrs by cup plate method; type: functional; conditions: read-out: DIZ; outline: as §3
[14] = tested on: Klebsiella pneumoniae; experiment: Antibacterial activity against Klebsiella pneumoniae at 100 ug/ml after 18 hrs by cup plate method; type: functional; conditions: read-out: DIZ; outline: as §3
[15] = tested on: Klebsiella pneumoniae; experiment: Antibacterial activity against Klebsiella pneumoniae at 50 ug/ml after 18 hrs by cup plate method; type: functional; conditions: read-out: DIZ; outline: as §3
[16] = tested on: Pseudomonas aeruginosa; experiment: Antibacterial activity against Pseudomonas aeruginosa at 100 ug/ml after 18 hrs by cup plate method; type: functional; conditions: read-out: DIZ; outline: as §3
[17] = tested on: Pseudomonas aeruginosa; experiment: Antibacterial activity against Pseudomonas aeruginosa at 50 ug/ml after 18 hrs by cup plate method; type: functional; conditions: read-out: DIZ; outline: as §3
[18] = tested on: Candida albicans; experiment: Antifungal activity against Candida albicans MTCC 227 at 100 ug/ml after 48 hrs by cup plate method; type: functional; conditions: MTCC 227, 48 h, read-out: IZ; outline: as §2
[19] = tested on: Candida albicans; experiment: Antifungal activity against Candida albicans MTCC 227 at 50 ug/ml after 48 hrs by cup plate method; type: functional; conditions: MTCC 227, 48 h, read-out: IZ; outline: as §1
[20] = tested on: Staphylococcus aureus; experiment: Antibacterial activity against Staphylococcus aureus at 10 ug/ml after 18 hrs by cup plate method; type: functional; outline: as §3
[21] = tested on: Staphylococcus aureus; experiment: Antibacterial activity against Staphylococcus aureus at 25 ug/ml after 18 hrs by cup plate method; type: functional; conditions: read-out: DIZ; outline: as §3
[22] = tested on: Staphylococcus aureus; experiment: Antibacterial activity against Staphylococcus aureus at 75 ug/ml after 18 hrs by cup plate method; type: functional; conditions: read-out: DIZ; outline: as §3
[23] = tested on: Staphylococcus epidermidis; experiment: Antibacterial activity against Staphylococcus epidermidis at 10 ug/ml after 18 hrs by cup plate method; type: functional; conditions: read-out: DIZ; outline: as §3
[24] = tested on: Staphylococcus epidermidis; experiment: Antibacterial activity against Staphylococcus epidermidis at 25 ug/ml after 18 hrs by cup plate method; type: functional; conditions: read-out: DIZ; outline: as §3
[25] = tested on: Staphylococcus epidermidis; experiment: Antibacterial activity against Staphylococcus epidermidis at 75 ug/ml after 18 hrs by cup plate method; type: functional; conditions: read-out: DIZ; outline: as §3
[26] = tested on: Bacillus subtilis; experiment: Antibacterial activity against Bacillus subtilis at 10 ug/ml after 18 hrs by cup plate method; type: functional; conditions: read-out: DIZ; outline: as §3
[27] = tested on: Escherichia coli; experiment: Antibacterial activity against Escherichia coli at 75 ug/ml after 18 hrs by cup plate method; type: functional; conditions: read-out: DIZ; outline: as §3
[28] = tested on: Pseudomonas aeruginosa; experiment: Antibacterial activity against Pseudomonas aeruginosa at 10 ug/ml after 18 hrs by cup plate method; type: functional; outline: as §3
[29] = tested on: Pseudomonas aeruginosa; experiment: Antibacterial activity against Pseudomonas aeruginosa at 25 ug/ml after 18 hrs by cup plate method; type: functional; conditions: read-out: DIZ; outline: as §3
[30] = tested on: Pseudomonas aeruginosa; experiment: Antibacterial activity against Pseudomonas aeruginosa at 75 ug/ml after 18 hrs by cup plate method; type: functional; conditions: read-out: DIZ; outline: as §3
[31] = tested on: Klebsiella pneumoniae; experiment: Antibacterial activity against Klebsiella pneumoniae at 10 ug/ml after 18 hrs by cup plate method; type: functional; outline: as §3
[32] = tested on: Klebsiella pneumoniae; experiment: Antibacterial activity against Klebsiella pneumoniae at 25 ug/ml after 18 hrs by cup plate method; type: functional; conditions: read-out: DIZ; outline: as §3
[33] = tested on: Klebsiella pneumoniae; experiment: Antibacterial activity against Klebsiella pneumoniae at 75 ug/ml after 18 hrs by cup plate method; type: functional; conditions: read-out: DIZ; outline: as §3
[34] = tested on: Candida albicans; experiment: Antifungal activity against Candida albicans MTCC 227 at 25 ug/ml after 48 hrs by cup plate method; type: functional; outline: as §1
[35] = tested on: Candida albicans; experiment: Antifungal activity against Candida albicans MTCC 227 at 75 ug/ml after 48 hrs by cup plate method; type: functional; conditions: MTCC 227, 48 h, read-out: IZ; outline: as §1
[36] = tested on: Aspergillus niger; experiment: Antifungal activity against Aspergillus niger at 25 ug/ml after 48 hrs by cup plate method; type: functional, organism-based; outline: as §2
[37] = tested on: Aspergillus niger; experiment: Antifungal activity against Aspergillus niger at 50 ug/ml after 48 hrs by cup plate method; type: functional, organism-based; outline: as §2
[38] = tested on: Aspergillus niger; experiment: Antifungal activity against Aspergillus niger at 75 ug/ml after 48 hrs by cup plate method; type: functional; outline: as §2
[39] = tested on: Aspergillus niger; experiment: Antifungal activity against Aspergillus niger at 100 ug/ml after 48 hrs by cup plate method; type: functional; outline: as §2
[40] = tested on: Aspergillus sp.; experiment: Antifungal activity against Aspergillus sp. at 25 ug/ml after 48 hrs by cup plate method; type: functional; outline: as §2
[41] = tested on: Aspergillus sp.; experiment: Antifungal activity against Aspergillus sp. at 50 ug/ml after 48 hrs by cup plate method; type: functional; outline: as §2
[42] = tested on: Aspergillus sp.; experiment: Antifungal activity against Aspergillus sp. at 75 ug/ml after 48 hrs by cup plate method; type: functional; outline: as §2
[43] = tested on: Aspergillus sp.; experiment: Antifungal activity against Aspergillus sp. at 100 ug/ml after 48 hrs by cup plate method; type: functional; outline: as §2

## NYSTATIN
[1]
  inhibition zone (IZ): inactive
[2]
  inhibition zone (IZ): 26 mm
[3]
  inhibition zone (IZ): 16 mm

## CO[C@H]1/C=C/O[C@@]2(C)Oc3c(C)c(O)c4c(O)c(c(/C=N/N5CCN(C)CC5)c(O)c4c3C2=O)NC(=O)/C(C)=C\C=C\[C@H](C)[C@H](O)[C@@H](C)[C@@H](O)[C@@H](C)[C@H](OC(C)=O)[C@@H]1C [RIFAMPIN]
[4]
  MIC: 0.25 µg/mL (≈ 0.304 µM)
[5]
  log10cfu: 3.8

## CN1C(N2CCN(Cc3ccc([N+](=O)[O-])o3)CC2)=NS(=O)(=O)c2ccccc21
[4]
  MIC: 8 µg/mL (≈ 19.7 µM)
[6]
  zone of inhibition at 100 µg/mL: 17 mm
[7]
  zone of inhibition at 50 µg/mL: 14 mm
[8]
  zone of inhibition at 100 µg/mL: 24 mm
[9]
  zone of inhibition at 50 µg/mL: 15 mm
[10]
  zone of inhibition at 100 µg/mL: 23 mm
[11]
  diameter of the inhibition zone (DIZ): inactive
[12]
  zone of inhibition at 100 µg/mL: 26 mm
[13]
  zone of inhibition at 50 µg/mL: 15 mm
[14]
  zone of inhibition at 100 µg/mL: 19 mm
[15]
  zone of inhibition at 50 µg/mL: 10 mm
[16]
  zone of inhibition at 100 µg/mL: 17 mm
[17]
  zone of inhibition at 50 µg/mL: 10 mm
[18]
  zone of inhibition at 100 µg/mL: 18 mm
[19]
  zone of inhibition at 50 µg/mL: 11 mm
[20]
  diameter of the inhibition zone (DIZ): inactive
[21]
  zone of inhibition at 25 µg/mL: 10 mm
[22]
  zone of inhibition at 75 µg/mL: 17 mm
[23]
  zone of inhibition at 10 µg/mL: 10 mm
[24]
  zone of inhibition at 25 µg/mL: 13 mm
[25]
  zone of inhibition at 75 µg/mL: 18 mm
[26]
  zone of inhibition at 10 µg/mL: 9 mm
[27]
  zone of inhibition at 75 µg/mL: 29 mm
[28]
  diameter of the inhibition zone (DIZ): inactive
[29]
  zone of inhibition at 25 µg/mL: 12 mm
[30]
  zone of inhibition at 75 µg/mL: 17 mm
[31]
  diameter of the inhibition zone (DIZ): inactive
[32]
  zone of inhibition at 25 µg/mL: 12 mm
[33]
  zone of inhibition at 75 µg/mL: 17 mm
[34]
  inhibition zone (IZ): inactive
[35]
  zone of inhibition at 75 µg/mL: 14 mm
[36]
  inhibition zone (IZ): inactive
[37]
  inhibition zone (IZ): inactive
[38]
  inhibition zone (IZ): inactive
[39]
  inhibition zone (IZ): inactive
[40]
  inhibition zone (IZ): inactive
[41]
  inhibition zone (IZ): inactive
[42]
  inhibition zone (IZ): inactive
[43]
  inhibition zone (IZ): inactive
